According to PMC9463588 (The Journal of Biological Chemistry, 2022):
Entries after “also recorded” stand apart in the source; their conditions may differ. Like-named read-outs stand apart in the source and are kept apart here.

T1: human CYP8B1 (Homo sapiens, UniProt Q9UNU6)
T1 sequence (Q9UNU6 26-501 limits assumed): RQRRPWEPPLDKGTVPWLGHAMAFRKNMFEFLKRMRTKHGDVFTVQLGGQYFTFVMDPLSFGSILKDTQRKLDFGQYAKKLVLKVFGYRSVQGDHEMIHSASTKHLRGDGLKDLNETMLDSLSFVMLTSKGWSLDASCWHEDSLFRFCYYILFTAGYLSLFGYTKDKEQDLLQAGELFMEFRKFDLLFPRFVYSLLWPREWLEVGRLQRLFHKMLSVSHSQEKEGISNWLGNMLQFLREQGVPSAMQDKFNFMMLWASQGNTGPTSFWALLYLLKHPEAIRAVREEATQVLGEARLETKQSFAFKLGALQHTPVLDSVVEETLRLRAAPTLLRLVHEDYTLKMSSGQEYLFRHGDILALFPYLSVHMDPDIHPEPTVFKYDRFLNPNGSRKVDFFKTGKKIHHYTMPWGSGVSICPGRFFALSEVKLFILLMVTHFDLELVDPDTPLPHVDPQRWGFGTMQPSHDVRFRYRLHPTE

T2: CYP8B1 W281F (Homo sapiens, UniProt Q9UNU6, W281F)
T2 sequence (Q9UNU6 26-501 W281F limits assumed): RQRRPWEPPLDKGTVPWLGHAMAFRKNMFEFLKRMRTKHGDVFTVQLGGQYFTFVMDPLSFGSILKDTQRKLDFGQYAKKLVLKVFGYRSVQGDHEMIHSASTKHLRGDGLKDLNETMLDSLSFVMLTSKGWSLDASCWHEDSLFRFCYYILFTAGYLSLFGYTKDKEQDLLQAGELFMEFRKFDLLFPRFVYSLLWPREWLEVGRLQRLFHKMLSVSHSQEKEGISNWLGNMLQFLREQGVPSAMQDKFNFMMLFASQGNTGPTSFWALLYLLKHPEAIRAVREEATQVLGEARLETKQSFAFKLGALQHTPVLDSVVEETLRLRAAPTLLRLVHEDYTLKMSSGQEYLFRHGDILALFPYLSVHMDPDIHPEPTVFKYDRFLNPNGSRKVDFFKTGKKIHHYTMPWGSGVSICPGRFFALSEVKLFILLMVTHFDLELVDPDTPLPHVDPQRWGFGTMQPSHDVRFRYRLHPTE


Key:
human CYP8B1 [1] = biological target: T1, human CYP8B1; assay: Ligand-binding assay by shift of the heme Soret peak, wild type CYP8B1; conditions: for Shift in Soret peak: spectral binding type, wild type CYP8B1; for Kd / KD: azoles, single site binding fit, interval in parentheses
Outline: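 Recombinant human CYP8B1 was expressed in E. coli with groES-groEL co-expression and purified by Ni-NTA and cation-exchange chromatography. Ligand was titrated into 1 μM enzyme in 50 mM potassium phosphate with 20% glycerol, in a 1 cm cuvette; azoles were dissolved in DMSO. The Soret shift (local absorbance maximum minus minimum) was plotted against concentration and fitted to a single-site specific binding equation, in triplicate.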

CYP8B1 W281F = biological target: T2, CYP8B1 W281F; assay: Ligand-binding assay by shift of the heme Soret peak, CYP8B1 W281F mutant
human CYP8B1 [2] = biological target: T1, human CYP8B1; assay: CYP8B1 inhibition assays; format: biochemical; conditions: activity remaining vs control without inhibitor, 80 μM inhibitor
Outline: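 Test compound at 80 μM was added to the kinetic assay: 0.01 μM CYP8B1 and 0.06 μM human P450 reductase in 50 mM potassium phosphate pH 7.4 with 20% glycerol, preincubated 10 min at room temperature. Substrate 7α-hydroxycholest-4-en-3-one was added, 200 μM NADPH started the reaction at 37 °C, and chloroform stopped it. The 12α-hydroxy product was measured by HPLC-UV at 240 nm. Activity is % of an inhibitor-free control; duplicate or triplicate.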

[3] = cited from earlier work
[4] = substrate: CC(C)CCC[C@@H](C)[C@H]1CC[C@H]2[C@@H]3[C@H](O)CC4=CC(=O)CC[C@]4(C)[C@H]3CC[C@]12C; format: biochemical, human; conditions: other: W281F mutant, 95% CI; pH 7.4
[5] = substrate: CC(C)CCC[C@@H](C)[C@H]1CC[C@H]2[C@@H]3[C@H](O)CC4=CC(=O)CC[C@]4(C)[C@H]3CC[C@]12C; format: biochemical, human; conditions: other: wild type CYP8B1, 95% CI; pH 7.4

Molecule	Shift in Soret peak (human CYP8B1 [1])	Kd (human CYP8B1 [1]) [nM]	Turnover at 80 μM (%) (human CYP8B1 [2])	KD (human CYP8B1 [1])	also measured
CC(C)CCC[C@@H](C)[C@H]1CC[C@H]2[C@@H]3[C@H](O)CC4=CC(=O)CC[C@]4(C)[C@H]3CC[C@]12C [7α-hydroxycholest-4-en-3-one]	type I	–	–	–	Kd (CYP8B1 W281F): 34.3 nM
Clc1ccccc1C(c1ccccc1)(c1ccccc1)n1ccnc1 [Clotrimazole]	Type II	1600	6.8	–	–
Clc1ccc(COC(Cn2ccnc2)c2ccc(Cl)cc2Cl)c(Cl)c1 (centres unmarked) [Miconazole]	Type II	98	0.75	submicromolar	Turnover at 80 μM (%) (human CYP8B1 [2]; listed as miconazole): less than 1%
CC(=O)N1CCN(c2ccc(OCC3COC(Cn4ccnc4)(c4ccc(Cl)cc4Cl)O3)cc2)CC1 (centres unmarked) [Ketoconazole]	Type II	1300	16	micromolar	–
Clc1cccc(C(c2ccc3[nH]cnc3c2)n2ccnc2)c1 (centres unmarked) [Liarozole]	Type II	1300	30	–	–
Clc1ccc(C(Cn2ccnc2)OCc2ccsc2Cl)c(Cl)c1 (centres unmarked) [Tioconazole]	Type II	210	1.4	submicromolar	–
Clc1ccc(COC(Cn2ccnc2)c2ccc(Cl)cc2Cl)cc1 (centres unmarked) [Econazole]	Type II	57	1.7	submicromolar	–
C[C@H](CCC(=O)O)[C@H]1CC[C@H]2[C@@H]3[C@H](O)C[C@@H]4C[C@H](O)CC[C@]4(C)[C@H]3C[C@H](O)[C@]12C [Cholic acid]	–	–	–	–	critical micellar concentration [3]: ~50 µM
OC(Cn1cncn1)(Cn1cncn1)c1ccc(F)cc1F [Fluconazole]	None	–	95	–	Shift in Soret peak (human CYP8B1 [1]; listed as fluconazole): did not induce a shift; also recorded: no binding
CYP8B1 W281F (Homo sapiens; W281F) (protein) RQRRPWEPPLDKGTVPWLGHAMAFRKNMFEFLKRMRTKHGDVFTVQLGGQYFTFVMDPLSFGSILKDTQRKLDFGQYAKKLVLKVFGYRSVQGDHEMIHSASTKHLRGDGLKDLNETMLDSLSFVMLTSKGWSLDASCWHEDSLFRFCYYILFTAGYLSLFGYTKDKEQDLLQAGELFMEFRKFDLLFPRFVYSLLWPREWLEVGRLQRLFHKMLSVSHSQEKEGISNWLGNMLQFLREQGVPSAMQDKFNFMMLFASQGNTGPTSFWALLYLLKHPEAIRAVREEATQVLGEARLETKQSFAFKLGALQHTPVLDSVVEETLRLRAAPTLLRLVHEDYTLKMSSGQEYLFRHGDILALFPYLSVHMDPDIHPEPTVFKYDRFLNPNGSRKVDFFKTGKKIHHYTMPWGSGVSICPGRFFALSEVKLFILLMVTHFDLELVDPDTPLPHVDPQRWGFGTMQPSHDVRFRYRLHPTE	–	–	–	–	Km [4]: 0.54 µM; kcat [4]: 1.20 min⁻¹; kcat/Km [4]: 2.2 μM^−^1min^−1
human CYP8B1 (Homo sapiens) (protein) RQRRPWEPPLDKGTVPWLGHAMAFRKNMFEFLKRMRTKHGDVFTVQLGGQYFTFVMDPLSFGSILKDTQRKLDFGQYAKKLVLKVFGYRSVQGDHEMIHSASTKHLRGDGLKDLNETMLDSLSFVMLTSKGWSLDASCWHEDSLFRFCYYILFTAGYLSLFGYTKDKEQDLLQAGELFMEFRKFDLLFPRFVYSLLWPREWLEVGRLQRLFHKMLSVSHSQEKEGISNWLGNMLQFLREQGVPSAMQDKFNFMMLWASQGNTGPTSFWALLYLLKHPEAIRAVREEATQVLGEARLETKQSFAFKLGALQHTPVLDSVVEETLRLRAAPTLLRLVHEDYTLKMSSGQEYLFRHGDILALFPYLSVHMDPDIHPEPTVFKYDRFLNPNGSRKVDFFKTGKKIHHYTMPWGSGVSICPGRFFALSEVKLFILLMVTHFDLELVDPDTPLPHVDPQRWGFGTMQPSHDVRFRYRLHPTE	–	–	–	–	Km [5]: 0.5 µM; kcat [5]: 7.4 min⁻¹; kcat/Km [5]: 14.7 μM^−^1min^−1
